Assay results of several laboratories.
Each line is one published result; the experiments were not run side by side.
Target: Cyclin-dependent kinase 8 (CDK8, Homo sapiens, UniProt P49336)

C[C@H]1CC[C@H](n2c3cnccc3c3cnc(Nc4ccc5c(n4)CCN(C(=O)CO)C5)nc32)CC1 — remaining binding (binding; competition with immobilised ligand; 1 µM): 100%
CCCCC(=O)Nc1ccc(-c2ccc3ncn(CCC)c(=O)c3c2)cn1 — remaining binding (binding; competition with immobilised ligand; 0.5 µM): 83%
C[C@]1(O)CCCN(c2nc(Nc3ccc(S(=O)(=O)N[C@H]4CC[C@H](CN5CCN(c6ccc(C7CCC(=O)NC7=O)cc6F)CC5)CC4)cc3Cl)ncc2C(F)(F)F)C1 (some centres unmarked) — remaining binding (binding; competition with immobilised ligand; 1 µM): 80%
C1=C/COCc2cc(ccc2OCCN2CCCC2)Nc2nccc(n2)-c2cccc(c2)COC/1 — remaining signal (cell-free assay; 0.1 µM): 75%
CC#CC(=O)N1CCC[C@H]1c1nc(-c2ccc(C(=O)Nc3ccccn3)cc2)c2c(N)nccn12 — inhibition (enzyme activity; inhibitor; 1 µM): 5%
Cc1cc(S(=O)(=O)N[C@H]2CC[C@H](CN3CCN(c4ccc(C5CCC(=O)NC5=O)cc4F)CC3)CC2)ccc1Nc1ncc(C(F)(F)F)c(N2CCC[C@](C)(O)C2)n1 (some centres unmarked) — remaining binding (binding; competition with immobilised ligand; 1 µM): 76%
Cc1ccc(NC(=O)c2ccnc(C(F)(F)F)c2)cc1-c1cc(OCCO)nc(N2CCOCC2)c1 — remaining binding (binding; competition with immobilised ligand; 1 µM): 100%
CO[C@@H]1[C@H](N(C)C(=O)c2ccccc2)C[C@H]2O[C@]1(C)n1c3ccccc3c3c4c(c5c6ccccc6n2c5c31)C(=O)NC4 — inhibition (enzyme activity; inhibitor; 1 µM): 5%
